High-throughput results deposited in PubChem by The Scripps Research Institute Molecular Screening Center.
The list is not random: actives were taken first. Their share in the collection is about 1.4%.
CTSL1 counter = Fasciola hepatica cathepsin L1 inhibitors, primary screen, counter-screen for PFM18AAP inhibitor project, biochemical, QFRET, fluorogenic peptide substrate | hit rate 0.49% among 300,000 | recombinant F. hepatica cathepsin L1, Z-Leu-Arg-MCA fluorescence | inhibition, % at 5.96 µM | AID 1906, 2009;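 active = inhibition above the mean of all tested compounds plus 3 SD, set per screening campaign, cut at about 17% in these data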;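 note: 0% = plate median of test compound wells and 100% = 1 µM Z-Phe-Ala-diazomethylketone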
TDP2 absorb = human TDP2 enzyme inhibitors, primary screen, biochemical, epi absorbance, recombinant enzyme | Tyrosyl-DNA phosphodiesterase 2 (Homo sapiens), O95551 | T5PNP hydrolysis, p-nitrophenol absorbance 415 nm | inhibition, % at 12.8 µM | hit rate 0.34% among 370,000 | AID 720702, 2013;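 active = inhibition above the mean of all tested compounds plus 3 SD, set per campaign, cut at about 25% in these data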;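 note: 0% = DMSO with enzyme and 100% = buffer with substrate but no TDP2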
Target sequence (O95551 whole entry, looked up): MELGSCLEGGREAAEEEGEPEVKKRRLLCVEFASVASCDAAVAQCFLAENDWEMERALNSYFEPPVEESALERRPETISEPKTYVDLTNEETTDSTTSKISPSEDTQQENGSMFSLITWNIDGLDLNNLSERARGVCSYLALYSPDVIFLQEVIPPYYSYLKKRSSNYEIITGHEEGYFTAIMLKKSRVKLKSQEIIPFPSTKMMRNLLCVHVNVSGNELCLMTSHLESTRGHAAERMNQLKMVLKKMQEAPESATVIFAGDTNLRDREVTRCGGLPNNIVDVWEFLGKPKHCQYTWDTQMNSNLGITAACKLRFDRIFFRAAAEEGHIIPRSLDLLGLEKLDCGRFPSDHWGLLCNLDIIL
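Evaluation: % inhibition relative to enzyme-containing and enzyme-free wells. Material: recombinant human TDP2. Benchmarks: enzyme-free and DMSO wells. Timing: enzyme reaction with compound for 2 h at 37 °C. Compound dosing: 12.8 µM only. Measured by: p-Nitrophenol epi absorbance. Reagent: T5PNP substrate at 5 mM, a TopII-DNA adduct mimic. Replication: single well per compound.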
PAD4 FP inh = human PAD4 inhibitors, primary screen, biochemical, fluorescence polarization, 1536-well format | AID 485272, 2010 | inhibition, % at 6.36 µM | recombinant PAD4, RCA probe fluorescence polarization | hit rate 0.41% among 330,000;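 active = percent inhibition above a cutoff equal to the mean of all tested compounds plus 3 SD, cut at about 15% in these data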;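 note: 0% = PAD4 with RCA probe and DMSO and 100% = probe without PAD4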
GSTO1 counter = inhibitors of recombinant GSTO1, primary screen, counter-screen for RBBP9 inhibitor project, biochemical, fluorescence polarization; Glutathione S-transferase omega-1 (Homo sapiens), P78417; activity-based probe fluorescence polarization; inhibition, % at 5.96 µM; hit rate 1.1% among 300,000; AID 1974, 2009;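 active = inhibition above the campaign mean inhibition plus 3 SD, cut at about 35% in these data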;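 note: 0% = GSTO1-1 with DMSO and 100% = wells lacking GSTO1-1 enzyme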
Target sequence (P78417 whole entry, looked up): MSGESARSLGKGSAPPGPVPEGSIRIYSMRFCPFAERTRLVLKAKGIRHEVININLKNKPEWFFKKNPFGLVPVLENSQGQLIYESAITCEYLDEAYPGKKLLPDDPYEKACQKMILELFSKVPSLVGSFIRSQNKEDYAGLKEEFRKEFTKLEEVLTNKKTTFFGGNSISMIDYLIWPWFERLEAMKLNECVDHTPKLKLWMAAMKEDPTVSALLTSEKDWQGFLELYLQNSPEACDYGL
TDP2 inh conf = human TDP2 enzyme inhibitors, retest, confirmation, biochemical, epi absorbance, recombinant enzyme; absorbance read-out; inhibition, % at 12.8 µM; hit rate 22% among 1,100; shares compounds with TDP2 absorb; in the data active = inhibition above about 25%;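 note: 0% = vehicle with enzyme and 100% = no enzyme buffer only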
* hit, by the source's call; / = no result shown.

SMILES	CTSL1 counter	TDP2 absorb	PAD4 FP inh	GSTO1 counter	TDP2 inh conf
COc1ccc(C)cc1NC(=O)CCNC(=O)c1ccco1	1	26*	6	7	8
CCOC(=O)C1CCN(S(=O)(=O)c2cc(C(=O)N3CCCCC3)ccc2OC)CC1	-3	25*	3	-1	-1
Cc1c(NS(=O)(=O)c2cc(C(=O)NCc3cccc(Cl)c3)ccc2Cl)c(=O)n(-c2ccccc2)n1C	/	4	/	/	/
CC(C)NC(=O)C(=O)Nc1cc2c3c(c1)C(C)C(=O)N3CCC2 (stereo unspecified)	-4	34*	1	9	-4
C[C@H]1CN([C@@H](C)CO)S(=O)(=O)c2ccc(Br)cc2O[C@H]1CN(C)C(=O)c1ccccc1F	/	2	/	/	/
O=C1C(=O)N(c2nccs2)C(c2ccccc2F)/C1=C(\O)c1ccc2c(c1)OCCO2 (stereo unspecified)	2	26*	-3	-12	-1
CCOC(=O)c1cc(C)n(CCc2ccccc2)c1C	-1	1	6	6	/
CC(=O)NC(Cc1ccc(F)cc1)C(=O)NC1CCN(C(=O)Nc2ccc(F)cc2)CC1 (stereo unspecified)	0	25*	0	8	2
Cc1ccccc1OCC(O)Cn1c2ccccc2c2ccccc21 (stereo unspecified)	4	-2	2	3	/
CCOc1cc(/C=C\c2nc(O)c([N+](=O)[O-])c(=O)[nH]2)ccc1OC(C)C	-3	25*	0	-5	2
COC(=O)[C@]12C[C@H](CC(=O)N3CCOCC3)C(=O)N(CCc3ccc(OC)c(OC)c3)C1=C[C@H](COCc1ccccc1)O[C@@H]2C	/	-1	/	/	/
CCN(CC)c1ccc(/C=C2/C(=O)ON=C2C)cc1	5	10	-4	9	/
CN(C)c1cccc(C(=O)OCC(=O)N(Cc2ccccc2)C2CCS(=O)(=O)C2)c1 (stereo unspecified)	-3	38*	0	2	-11
COc1ccccc1NC(=O)CCCCCN1C(=O)c2cccc([N+](=O)[O-])c2C1=O	1	4	0	-2	/
N/C(=N\OC(=O)c1ccccc1Cl)c1cccc([N+](=O)[O-])c1	2	9	0	2	/
CC(C)N1CCCCC(NC(=O)c2ccc(-c3ccccc3)cc2)C1=O (stereo unspecified)	/	3	/	/	/
Cc1ccc(S(=O)(=O)c2cc(OC(=O)c3ccco3)ccc2OC(=O)c2ccco2)cc1	-7	1	1	18	/
CC(C)=CCC[C@@]1(C(=O)O)[C@H]2CC=C(CO)[C@@H]1CC/C(C)=C/CC/C(C)=C/C2	/	3	/	/	/
COc1ccc(NC(=O)c2ccccc2NC(=O)c2ccccc2)cc1	0	-3	4	6	/
CNC(=O)C(=O)Nc1c(O)c2ccccc2[nH]c1=O	1	27*	0	3	-3
COc1c(F)c(F)cc2c(=O)c(C(=O)O)cn(C3CC3)c12	5	26*	-5	-2	1
O=c1cc(-c2ccccc2)[nH]n1-c1ccccc1	/	76*	/	/	-3
O=C(CSc1nnc(COc2ccccc2)n1-c1ccccc1)Nc1ccc(S(=O)(=O)Nc2nccs2)cc1	/	-5	/	/	/
COc1ccc(CNC(=O)c2ccc(-c3ccccc3)cc2)cc1	-3	5	-3	-1	/
CCOC(=O)[C@]12CCCCC/C=C\1N(Cc1ccc(OC)cc1)C(=O)[C@H]2CC(=O)NCCC(C)C	/	9	/	/	/
SMILES	CTSL1 counter	TDP2 absorb	PAD4 FP inh	GSTO1 counter	TDP2 inh conf
Cn1ccc2c(N3c4ccccc4CCc4ccccc43)cc3c(c21)C1CCC3O1 (stereo unspecified)	/	28*	/	/	3
COc1cc(C2C(C#N)=C(N)Oc3n[nH]c(-c4cccs4)c32)cc(OC)c1O (stereo unspecified)	-3	37*	10	35*	8
CCN(C(=O)COC(=O)c1[nH]c(=O)[nH]c(=O)c1N)c1ccccc1	4	30*	-6	8	0
COc1cc(N)c2ncccc2c1OC	/	46*	/	/	10
C=CCN1[C@@H](C)COc2cc(N3CCSCC3)ccc2S1(=O)=O	/	-2	/	/	/
Cc1ccc(NC(=O)CCSc2nnc(C)o2)cc1	-2	28*	0	0	6
O=C(CN1CCCCC1)Nc1c2c(nc3ccccc13)N(c1ccccc1)CC2	-1	45*	1	0	9
O=C(OCc1cn(Cc2cc(F)cc(F)c2)nn1)N1CCOCC1	/	9	/	/	/
COCCCNC(=O)C(C#N)c1nc2ccccc2nc1N1CCCC1 (stereo unspecified)	4	6	-8	-2	/
CN(CCOC(=O)c1cc2ccccc2o1)C1CN(Cc2cn(Cc3ccccc3Cl)nn2)S(=O)(=O)C1 (stereo unspecified)	/	12	/	/	/
CN(C)c1ccc2c(O)cc(=O)n(C)c2c1	-1	20	-6	21	/
C[C@H]1CCCC(=O)N[C@@H](c2ccccc2)[C@@H](C)CCCC(=O)N[C@H]1c1ccccc1	/	1	/	/	/
CC[C@H](CCCc1ccc(OC)cc1)CCC(=O)N1CCOCC1	/	8	/	/	/
CC1CCN(c2ccc(C(=O)O)cc2NS(=O)(=O)c2ccccc2)CC1	/	2	/	/	/
Cc1cc(C(=O)NN=Cc2ccccc2C(=O)O)n[nH]1	/	-6	/	/	/
COc1cc(Br)c(C2C(C#N)=C(N)Oc3n[nH]c(-c4cccnc4)c32)cc1OC (stereo unspecified)	-3	43*	-8	14	16
CCOC(=O)c1ccccc1NC(=S)N1CCC(N2CCCCC2)CC1	3	34*	2	1	3
COc1ccc(CNC(=O)COc2cc3c(c4oc(=O)cc(C)c24)CCC(C)(C)O3)c(OC)c1	/	1	/	/	/
COc1cc(C(CC(=O)Nc2ncccc2C)N2Cc3ccccc3C2=O)cc(OC)c1OC (stereo unspecified)	-1	26*	-5	12	-3
O=C(COC(=O)c1nc(Cl)ccc1Cl)c1ccccc1Cl	-3	29*	3	-1	0
Cc1[nH]n(-c2ccccc2)c(=O)c1/C=N/N1C(=O)c2ccc3c4c(ccc(c24)C1=O)CC3	2	28*	-12	10	-9
COC1=CC(=O)c2nc(Cl)ccc2C1=O	/	85*	/	/	78*
CCS(=O)(=O)c1nc(S(=O)(=O)c2ccc(C)cc2)c(N2CCN(CCO)CC2)s1	1	25*	-2	-1	4
CCS(=O)(=O)Nc1ccc2c(c1)C(=O)N(C)[C@@H]1CC[C@H](CC(=O)OC)O[C@H]1CO2	/	-2	/	/	/
Cc1cccc(/C=N/NC(=O)C(C)Nc2cccc3ccccc23)n1 (stereo unspecified)	0	67*	3	3	24
O=C(CSc1nc2ncccc2[nH]1)N1CCOCC1	/	7	/	/	/
Oc1ccc(Cl)cc1CNc1cccc2cccnc12	0	32*	-2	35*	5
O=C(CSc1nnc(-c2cccs2)n1Cc1ccco1)Nc1ccc(OCc2ccccc2)cc1	/	-12	/	/	/
CCOc1ccc(CN(C)C(=O)CCNC(=O)c2ccco2)cc1	/	5	1	/	/
COC(=O)C[C@H]1CC[C@@H]2[C@H](COc3ccc(NC(=O)c4cnccn4)cc3C(=O)N2C)O1	/	-10	/	/	/
